Reference: ChEMBL document CHEMBL1150115, “Bioactive abietane and seco-abietane diterpenoids from Salvia prionitis” (J Nat Prod, 2002)
Values after ≈ are worked out from the molar mass of the structure shown. Active and inactive are the calls of the source. The rule behind the calls is not given here.

What was measured:
[1] = tested on: Micrococcus luteus; assay: Antibacterial activity against Micrococcus luteus after 18 hrs by microdilution assay; type: functional
Method in brief: (§1)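 Broth microdilution in Mueller-Hinton broth, with cells at a set final CFU/mL density. Compounds dissolved in DMSO. Incubation at 37 °C for 18 h under aerobic conditions. Blank controls received a limited amount of DMSO under the same conditions. Read-out is MIC.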

[2] = tested on: Staphylococcus aureus; assay: Antibacterial activity against Staphylococcus aureus after 18 hrs by microdilution assay; type: functional; method in brief: as §1
[3] = tested on: SGC-7901; assay: Cytotoxicity against human SGC7901 cells after 48 hr by MTT assay; type: functional, cell-based
[4] = tested on: HL-60; assay: Cytotoxicity against human HL60 cells after 48 hr by MTT assay; type: functional, cell-based
[5] = tested on: MKN-28; assay: Cytotoxicity against human MKN28 cells after 48 hr by MTT assay; type: functional, cell-based
[6] = target: T1, DNA topoisomerase 1 (Mus musculus, UniProt Q04750); assay: Inhibition of topoisomerase 1 extracted from mouse EAC cells assessed as inhibition of Escherichia coli pBR322 relaxation; type: cell-free, Ehrlich
T1 sequence (Q04750 whole entry): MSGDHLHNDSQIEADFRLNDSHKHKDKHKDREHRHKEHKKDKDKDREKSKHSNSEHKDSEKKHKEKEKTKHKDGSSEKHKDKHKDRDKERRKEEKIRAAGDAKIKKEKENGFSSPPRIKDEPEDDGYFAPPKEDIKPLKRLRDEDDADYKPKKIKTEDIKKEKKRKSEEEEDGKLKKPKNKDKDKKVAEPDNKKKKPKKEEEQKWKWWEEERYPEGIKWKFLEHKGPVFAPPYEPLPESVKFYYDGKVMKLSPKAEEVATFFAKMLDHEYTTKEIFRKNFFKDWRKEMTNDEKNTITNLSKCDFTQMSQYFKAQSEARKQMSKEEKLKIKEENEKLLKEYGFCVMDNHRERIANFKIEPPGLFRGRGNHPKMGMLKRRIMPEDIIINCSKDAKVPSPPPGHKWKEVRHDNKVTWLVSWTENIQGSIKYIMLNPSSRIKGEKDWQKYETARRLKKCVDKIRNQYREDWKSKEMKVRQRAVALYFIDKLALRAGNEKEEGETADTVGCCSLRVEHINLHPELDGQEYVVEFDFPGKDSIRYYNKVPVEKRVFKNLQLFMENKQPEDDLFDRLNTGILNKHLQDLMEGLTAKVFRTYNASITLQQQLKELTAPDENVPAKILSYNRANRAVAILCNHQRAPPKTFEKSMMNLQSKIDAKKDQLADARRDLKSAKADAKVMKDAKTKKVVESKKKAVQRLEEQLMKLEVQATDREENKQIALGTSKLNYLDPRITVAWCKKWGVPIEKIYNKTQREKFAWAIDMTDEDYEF

Row | Compound | Activity [3] | Activity [4] | Activity [5] | also measured
1 | CC(C)C1=CC(=O)C([C@@]2(C)CCCC(C)(C)[C@@H]2CC=O)=CC1=O |  |  |  | MIC [1]: 15 µM (≈ 4.75 µg/mL); MIC [2]: 20 µM (≈ 6.33 µg/mL)
2 | Cc1ccc2cc(C(C)C)c(O)c3c2c1C(=O)OC3=O | inactive | inactive | inactive | 
3 | Cc1ccc2c(c1CCC(=O)C(C)(C)O)C(=O)C(=O)C(C(C)C)=C2 |  |  |  | IC50 ([3]; SGC-7901, 48 h): 200 nM; IC50 ([4]; HL-60, 48 h): 4600 nM; IC50 ([5]; MKN-28, 48 h): 300 nM
4 | C=C(C)C1CCc2c(C)ccc3c2[C@]1(O)C(=O)C(C(C)C)=C3 (some centres not stated) | inactive | inactive | inactive | 
5 | Cc1ccc2c(c1CCCC(C)(C)O)C(=O)C(=O)C(C(C)C)=C2 |  |  |  | IC50 [6]: 800 nM
